Laboratory results as given in ChEMBL document CHEMBL5712884, “S-Adenosyl-L-methionine-competitive inhibitors of the histone methyltransferase EZH2 induce autophagy and enhance drug sensitivity in cancer cells” (Anticancer Drugs, 2015).
Each block holds one molecule with its values, some of them ahead of it. Calls of active or inactive are those of the source. No cut-off for these calls is given here.

What was measured:
MDA-MB-231 [1] = test: Induction of apoptosis in human MDA-MB-231 cells assessed as cleavage of PARP at 0.75 umol/L incubated for 72 hrs by Western blot analysis; format: functional, cell-based; conditions: dose 0.75 µmol/L
MDA-MB-231 [2] = test: […] in human MDA-MB-231 cells assessed as induction of LC3-II accumulation at 1 umol/L for 48 hrs by Western blot analysis; format: functional, cell-based; conditions: dose 1.0 µmol/L
MDA-MB-231 [3] = test: Induction of apoptosis in human MDA-MB-231 cells assessed as cleavage of caspase-3 at 0.75 umol/L incubated for 72 hrs by Western blot analysis; format: functional, cell-based; conditions: dose 0.75 µmol/L
MDA-MB-231 [4] = test: Induction of autophagy in human MDA-MB-231 cells assessed as formation of autophagic vacuoles by measuring increase in Cyto-ID fluorescence intensity at 10 umol/L by measured after 24 hrs by Cyto-ID/Hoechst 33342 fluorescence microscopic analysis; format: functional, cell-based; conditions: dose 10.0 µmol/L
How it was run: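 MDA-MB-231 cells washed twice in PBS with 5% FBS, then stained with Cyto-ID detection reagent plus Hoechst 33342 for 30 min at 37°C. Cells washed and autophagic vacuoles imaged by fluorescence microscopy.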

MDA-MB-231 [5] = test: Cytotoxicity against human MDA-MB-231 cells assessed as reduction in cell viability after 72 hr by MTT analysis; format: functional, cell-based
How it was run: (§1)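 Cells in DMEM with 10% FBS at 37°C, 5% CO2, plated in 96-well plates and drug-treated for 72 h. MTT 0.5 mg/ml added for 4 h, formazan dissolved in DMSO, absorbance read at 550 nm. Means and SDs; Student's t-test.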

MDA-MB-231 [6] = test: Induction of apoptosis in human MDA-MB-231 cells assessed as induction of cleavage of caspase-3 at 10 to 20 umol/L incubated for 72 hrs by Western blot analysis; format: functional, cell-based; conditions: dose 10-20 µmol/L
MDA-MB-231 [7] = test: Induction of autophagy in human MDA-MB-231 cells assessed as change in total LAMP2 expression at 10 umol/L measured after 24 hrs by Western blot analysis; format: toxicity, cell-based; conditions: mda-mb-231, 24 h, 10 µM, dose 10 µmol/L
[8] = target: Histone-lysine N-methyltransferase EZH2 (Homo sapiens) (UniProt Q15910); test: Inhibition of EZH2 in human HepG2 cells assessed as reduction in H3K27-me3 level at 10 umol/L incubated for 72 hrs by Western blot analysis; format: cell-based; conditions: dose 10.0 µmol/L
Sequence of Histone-lysine N-methyltransferase EZH2 (Homo sapiens) (Q15910 whole entry, looked up): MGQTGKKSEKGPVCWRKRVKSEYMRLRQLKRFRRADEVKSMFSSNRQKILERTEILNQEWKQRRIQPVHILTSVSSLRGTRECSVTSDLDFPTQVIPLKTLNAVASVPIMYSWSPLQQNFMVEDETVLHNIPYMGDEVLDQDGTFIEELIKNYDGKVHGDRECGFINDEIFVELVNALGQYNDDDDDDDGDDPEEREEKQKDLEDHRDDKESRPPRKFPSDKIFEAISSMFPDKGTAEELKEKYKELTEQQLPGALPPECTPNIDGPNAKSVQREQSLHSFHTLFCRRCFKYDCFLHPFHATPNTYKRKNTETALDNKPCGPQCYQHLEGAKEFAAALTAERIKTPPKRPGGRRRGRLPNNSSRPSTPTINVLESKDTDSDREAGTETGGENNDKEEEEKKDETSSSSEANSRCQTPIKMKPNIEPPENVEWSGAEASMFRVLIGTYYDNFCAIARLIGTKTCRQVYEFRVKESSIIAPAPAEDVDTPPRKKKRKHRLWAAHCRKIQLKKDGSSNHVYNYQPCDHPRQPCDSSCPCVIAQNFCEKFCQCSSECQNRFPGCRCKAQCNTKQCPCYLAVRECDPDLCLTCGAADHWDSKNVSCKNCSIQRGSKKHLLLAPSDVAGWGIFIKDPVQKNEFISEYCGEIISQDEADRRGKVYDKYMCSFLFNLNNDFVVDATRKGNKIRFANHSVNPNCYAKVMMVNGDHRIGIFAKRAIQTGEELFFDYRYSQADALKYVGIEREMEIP

MDA-MB-231 [9] = test: Induction of apoptosis in human MDA-MB-231 cells assessed as reduction in pro-caspase-3 expression at 10 to 20 umol/L incubated for 72 hrs by Western blot analysis; format: functional, cell-based; conditions: dose 10-20 µmol/L
HepG2 [10] = test: Cytotoxicity against human HepG2 cells assessed as effect on cell viability after 72 hrs by MTT analysis; format: functional, cell-based; how it was run: as §1
MDA-MB-231 [11] = test: Induction of apoptosis in human MDA-MB-231 cells assessed as induction of cleavage of PARP at 10 to 20 umol/L incubated for 72 hrs by Western blot analysis; format: functional, cell-based; conditions: dose 10-20 µmol/L
HepG2 [12] = test: Potentiation of sorafenib-induced anticancer activity in human HepG2 cells assessed as increase in LC3-II accumulation at 10 umol/L measured after 72 hrs by Western blot analysis; format: functional, cell-based; conditions: dose 10.0 µmol/L
How it was run: (§2)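 HepG2 cells given 5 μmol/l sorafenib, with or without 10 μmol/l compound, for 72 h. Whole-cell lysates immunoblotted for PARP1, LC3B and β-actin.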

MDA-MB-231 [13] = test: Induction of autophagy in human MDA-MB-231 cells assessed as downregulation of p62 expression at 10 umol/L measured after 24 hrs in presence of bafilomycin A1 by Western blot analysis; format: functional, cell-based; conditions: dose 10.0 µmol/L
[14] = target: Histone-lysine N-methyltransferase EZH2 (Homo sapiens) (UniProt Q15910); test: Inhibition of EZH2 in human A549 cells assessed as reduction in H3K27-me3 level at 10 umol/L incubated for 72 hrs by Western blot analysis; format: cell-based; conditions: dose 10.0 µmol/L
A549 [15] = test: […] in human A549 cells assessed as induction of LC3-II accumulation at 10 to 20 umol/L measured after 24 hrs in presence of bafilomycin A1 by Western blot analysis; format: functional, cell-based; conditions: dose 10-20 µmol/L
How it was run: (§3)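 A549 and HepG2 cells drug-treated with or without bafilomycin A1. Lysates made in Tris pH 7.5/NP-40 buffer with protease and phosphatase inhibitors, 25–50 μg run on 7–12% SDS-PAGE, probed for LC3B, ECL detection.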

A549 [16] = test: Cytotoxicity against human A549 cells assessed as reduction in cell viability at 10 umol/L measured after 72 hrs in presence of class III PI3K inhibitor 3-methyladenine by MTT assay; format: functional, cell-based; conditions: dose 10.0 µmol/L
How it was run: (§4)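 HepG2 and A549 cells pretreated 1 h with 2 mmol/l 3-MA, then exposed to 10 μmol/l compound for 72 h. Viability read by MTT (0.5 mg/ml, 4 h, formazan in DMSO, A550). Means and SDs; Student's t-test against cells without 3-MA.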

[17] = target: Histone-lysine N-methyltransferase EZH2 (Homo sapiens) (UniProt Q15910); test: Inhibition of EZH2 in human MDA-MB-231 cells assessed as reduction in H3K27-me3 level at 10 umol/L incubated for 72 hrs by Western blot analysis; format: cell-based; conditions: dose 10.0 µmol/L
MDA-MB-231 [18] = test: Induction of autophagy in human MDA-MB-231 cells assessed as increase in LC3-II accumulation at 10 umol/L incubated for 24 hrs in presence of bafilomycin A1 by Western blot analysis; format: functional, cell-based; conditions: dose 10.0 µmol/L
MDA-MB-231 [19] = test: Induction of autophagy in human MDA-MB-231 cells assessed as induction of LC3-II accumulation at 10 to 20 umol/L incubated for 24 hrs by Western blot analysis; format: functional, cell-based; conditions: dose 10-20 µmol/L
A549 [20] = test: […] in human A549 cells assessed as induction of LC3-II accumulation at 10 to 20 umol/L measured after 24 hrs by Western blot analysis; format: functional, cell-based; conditions: dose 10-20 µmol/L; how it was run: as §3
MDA-MB-231 [21] = test: Cytotoxicity against human MDA-MB-231 cells assessed as reduction in cell viability measured after 72 hrs in presence of class III PI3K inhibitor 3-methyladenine by MTT assay; format: functional, cell-based
MDA-MB-231 [22] = test: Induction of autophagy in human MDA-MB-231 cells assessed as induction of LC3-II accumulation at 10 umol/L for 48 hrs by Western blot analysis; conditions: dose 10.0 µmol/L
MDA-MB-231 [23] = test: Induction of autophagy in human MDA-MB-231 cells assessed as change in total LAMP2 expression at 10 umol/L measured after 24 hrs in presence of bafilomycin A1 by Western blot analysis; format: toxicity, cell-based; conditions: mda-mb-231, 24 h, 10 µM, dose 10 µmol/L
HepG2 [24] = test: Potentiation of sorafenib-induced anticancer activity in human HepG2 cells assessed as increase in cleaved PARP expression at 10 umol/L measured after 72 hrs by Western blot analysis; format: functional, cell-based; conditions: dose 10.0 µmol/L; how it was run: as §2
HepG2 [25] = test: Cytotoxicity against human HepG2 cells assessed as reduction in cell viability at 10 umol/L measured after 72 hrs in presence of class III PI3K inhibitor 3-methyladenine by MTT assay; format: functional, cell-based; conditions: dose 10.0 µmol/L; how it was run: as §4
HepG2 [26] = test: Cytotoxicity against human HepG2 cells assessed as effect on cell viability incubated for 72 hrs by MTT analysis; format: functional, cell-based; how it was run: as §1
MDA-MB-231 [27] = test: Induction of autophagy in human MDA-MB-231 cells assessed as reduction in expression of p62 at 10 umol/L incubated for 24 hrs by Western blot analysis; format: functional, cell-based; conditions: dose 10.0 µmol/L
HepG2 [28] = test: Potentiation of sorafenib-induced anticancer activity in human HepG2 cells at 10 umol/L measured after 72 hrs by MTT assay; format: functional, cell-based; conditions: dose 10.0 µmol/L
How it was run: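 HepG2 cells given a range of sorafenib doses, with or without 10 μmol/l compound, for 72 h. Viability by MTT (0.5 mg/ml, 4 h, DMSO, A550). Student's t-test against untreated cells.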

MDA-MB-231 [29] = test: […] in human MDA-MB-231 cells assessed as induction of LC3-II accumulation at 10 umol/l measured after 24 hrs in presence of class III PI3K inhibitor 3-methyladenine by Western blot analysis; format: functional, cell-based; conditions: dose 10.0 µmol/L
MDA-MB-231 [30] = test: Induction of autophagy in human MDA-MB-231 cells assessed as induction of LC3-II accumulation at 10 to 20 umol/L incubated for 72 hrs by Western blot analysis; format: functional, cell-based; conditions: dose 10-20 µmol/L
HepG2 [31] = test: […] in human HepG2 cells assessed as induction of LC3-II accumulation at 10 to 20 umol/L measured after 24 hrs by Western blot analysis; format: functional, cell-based; conditions: dose 10-20 µmol/L; how it was run: as §3
HepG2 [32] = test: […] in human HepG2 cells assessed as induction of LC3-II accumulation at 10 to 20 umol/L measured after 24 hrs in presence of bafilomycin A1 by Western blot analysis; format: functional, cell-based; conditions: dose 10-20 µmol/L; how it was run: as §3

SMILES: COc1cccc2c1C(=O)c1c(O)c3c(c(O)c1C2=O)C[C@@](O)(C(=O)CO)C[C@@H]3O[C@H]1C[C@H](N)[C@H](O)[C@H](C)O1
- Activity (MDA-MB-231 [1]): Active
- Activity (MDA-MB-231 [2]): Active
- Activity (MDA-MB-231 [3]): Active

- inhibition [8]: Active
- inhibition [14]: Active
- inhibition [17]: Active
SMILES: CCCc1cc(C)[nH]c(=O)c1CNC(=O)c1cc(-c2ccnc(N3CCN(C)CC3)c2)cc2c1cnn2C(C)C
- Activity (MDA-MB-231 [4]): Active
- Activity (MDA-MB-231 [5]): Dose-Dependent Effect
- Activity (MDA-MB-231 [6]): inactive
- Activity (MDA-MB-231 [7]): Non-Toxic
- Activity (MDA-MB-231 [9]): Active
- Activity (HepG2 [10]): Active
- Activity (MDA-MB-231 [11]): Active
- Activity (HepG2 [12]): Active
- Activity (MDA-MB-231 [13]): inactive
- Activity (A549 [15]): Active
- Activity (A549 [16]): inactive
- Activity (MDA-MB-231 [18]): Active
- Activity (MDA-MB-231 [19]): Active
- Activity (A549 [20]): Active
- Activity (MDA-MB-231 [21]): inactive
- Activity (MDA-MB-231 [22]): Active
- Activity (MDA-MB-231 [23]): Non-Toxic
- Activity (HepG2 [24]): Active
- Activity (HepG2 [25]): inactive
- Activity (HepG2 [26]): Active
- Activity (MDA-MB-231 [27]): Active
- Activity (HepG2 [28]): Active
- Activity (MDA-MB-231 [29]): inactive
- Activity (MDA-MB-231 [30]): Active
- Activity (HepG2 [31]): Active
- Activity (HepG2 [32]): Active

SMILES: COc1ccc2cc3[n+](cc2c1OC)CCc1cc2c(cc1-3)OCO2
- Activity (MDA-MB-231 [22]): Active

SMILES: CC(=O)O[C@H]1C(=O)[C@@]2(C)[C@H]([C@H](OC(=O)c3ccccc3)[C@]3(O)C[C@H](OC(=O)[C@H](O)[C@@H](NC(=O)c4ccccc4)c4ccccc4)C(C)=C1C3(C)C)[C@]1(OC(C)=O)CO[C@@H]1C[C@@H]2O
- Activity (MDA-MB-231 [2]): Active
